Results from ChEMBL document CHEMBL5214977, “Discovery and Optimization of Quinoline Analogues as Novel Potent Antivirals against Enterovirus D68” (J Med Chem, 2022).

How the values were obtained:
RD = assay: Cytotoxicity against human RD cells assessed as inhibition of cell viability by measuring ATP level incubated for 72 hrs by cell titer-glo luminescent cell viability assay; format: functional
Method in brief: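 Uninfected RD cells seeded at 1.5 × 10^4/well and grown 24 h, then exposed to compound in 3-fold dilutions (0.01–200 μM), with DMSO as cell control. ATP read by CellTiter-Glo luminescence after 72 h; CC50 is the 50% cytotoxic concentration.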

[1] = Selectivity index, ratio of CC50 for human RD cells to EC50 for Enterovirus-D68 STL-2014-12 infected in human RD cells to; format: toxicity, cell-based; conditions: RD cells, read-out: Ratio CC50/EC50
Method in brief: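 EC50 came from a CPE reduction assay. RD cells (1.5 × 10^4 per well, grown 24 h) were infected with 100 TCID50 of the named strain and given 3-fold dilutions from 0.01 to 200 μM. After 72 h at 37 °C, ATP was read by CellTiter-Glo and normalized to infected and uninfected controls. CC50 came from uninfected cells under the same dilutions, 72 h and ATP readout. SI = CC50/EC50.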

enterovirus D68 = assay: Antiviral activity against Enterovirus-D68 STL-2014-12 infected in human RD cells assessed as reduction in virus induced cytopathic effect by measuring ATP level incubated for 72 hrs by cell titer-glo luminescent cell viability assay; format: functional, organism-based; conditions: Enterovirus D, STL-2014-12, RD, 72 h
Method in brief: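 RD cells seeded at 1.5 × 10^4/well and grown 24 h, then given 100 TCID50 virus plus compound in 3-fold dilutions (0.01–200 μM). DMSO control. Incubated 37 °C for 72 h; ATP read by CellTiter-Glo luminescence and normalized to uninfected and infected controls. EC50 is the concentration giving 50% CPE reduction. Strains: STL-2014-12, US/KY/14-18953, US/MO/14-18947, Fermon.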

Row | Compound | CC50 (RD) [nM] | selectivity ratio [1] | EC50 (enterovirus D68) [nM]
1 | CC(C)(C)c1nc(-c2cnc3ccc(-c4ccc(N)cc4)cc3c2)no1 | > 7400 | > 2 | 4220
2 | Cc1nc(-c2cnc3ccc(-c4ccccc4)cc3c2)no1 | > 2500 | > 11 | 220
3 | CC(C)c1ccc(-c2ccc3ncc(-c4noc(C(F)(F)F)n4)cc3c2)cc1 | > 200000 | > 39 | 5080
4 | CCc1ccc(-c2ccc3ncc(-c4noc(C)n4)cc3c2)cc1 | > 7400 | > 16 | 470
5 | CCCc1ccc(-c2ccc3ncc(-c4noc(C)n4)cc3c2)cc1 | > 7400 | > 10 | 780
6 | Cc1nc(-c2cnc3ccc(-c4ccc(N)cc4)cc3c2)no1 | > 2500 | > 9 | 280
7 | Cc1nc(-c2cnc3ccc(-c4ccc(N)nc4)cc3c2)no1 | > 7400 | > 15 | 510
8 | CC(C)c1nc(-c2cnc3ccc(-c4ccc(N)cc4)cc3c2)no1 | > 800 | > 2 | 400
9 | CCCCc1ccc(-c2ccc3ncc(-c4noc(C)n4)cc3c2)cc1 | > 2500 | > 4 | 590
10 | CCOC(=O)c1cnc2ccc(-c3ccccc3)cc2c1 | > 7400 | > 8 | 900
11 | CCCCc1nc(-c2cnc3ccc(-c4ccc(N)cc4)cc3c2)no1 | > 2500 | > 3 | 710
12 | CN(C)c1ccc(-c2ccc3ncc(-c4noc(C(F)(F)F)n4)cc3c2)cc1 | > 22200 | > 16 | 1350
13 | FC(F)(F)c1nc(-c2cnc3ccc(-c4ccc(N5CCOCC5)cc4)cc3c2)no1 | > 22200 | > 1 | 33900
14 | CCCc1nc(-c2cnc3ccc(-c4ccc(N)cc4)cc3c2)no1 | > 800 | > 2 | 410
15 | CCc1nc(-c2cnc3ccc(-c4ccccc4)cc3c2)no1 | > 7400 | > 44 | 170
16 | CCc1nc(-c2cnc3ccc(-c4ccc(NC(C)=O)cc4)cc3c2)no1 | > 7400 | > 22 | 330
17 | CCc1nc(-c2cnc3ccc(-c4ccc(OC)cc4)cc3c2)no1 | > 2500 | > 13 | 190
18 | Nc1ccc(-c2ccc3ncc(-c4noc(C(F)(F)F)n4)cc3c2)cn1 | > 2500 | > 14 | 180
19 | CCc1nc(-c2cnc3ccc(-c4ccc(N)nc4)cc3c2)no1 | > 66700 | > 555 | 120
20 | CCOC(=O)c1cnc2ccc(-c3cccc(N)c3)cc2c1 | > 7400 | > 1 | 6730
21 | CCc1nc(-c2cnc3ccc(-c4ccc(N)c(Cl)c4)cc3c2)no1 | > 7400 | > 12 | 610
22 | Cc1ccc(-c2ccc3ncc(-c4noc(C)n4)cc3c2)cc1 | > 7400 | > 13 | 570
23 | CCc1nc(-c2cnc3ccc(-c4ccc(N5CCOCC5)cc4)cc3c2)no1 | > 200000 | > 17 | 11800
24 | CCc1nc(-c2cnc3ccc(-c4ccc(F)cc4)cc3c2)no1 | > 7400 | > 22 | 330
